A selection: hits, their analogues and other compounds. The true share with any hit is near 1.8%.
CHRM4 antagonist: blocks acetylcholine activation of human M4 receptor. P08173. CHO-hM4 cells, ACh EC80, Fluo-8 calcium fluorescence. inhibition, % at 3 µM. 0.73% of 360,000 active;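 active means inhibition above its plate's cutoff, the mean inhibition of sample wells plus 3 SD, cut at about 27% in these data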;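 further: 0% = acetylcholine EC80 with DMSO and 100% = DMSO without agonist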
M5 PAM: positive allosteric modulators of human muscarinic M5 receptor | AID 624038 | CHO-K1 hM5, Fluo-8 calcium, ACh EC20 PAM; 0% = ACh EC20, 100% = ACh EC100 | activation, % at 3 µM | 0.3% of 360,000 active;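 active means activation above the run cutoff, the mean activation of all test compounds plus 3 SD, cut at about 18% in these data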
Target sequence (P08912 whole entry, looked up): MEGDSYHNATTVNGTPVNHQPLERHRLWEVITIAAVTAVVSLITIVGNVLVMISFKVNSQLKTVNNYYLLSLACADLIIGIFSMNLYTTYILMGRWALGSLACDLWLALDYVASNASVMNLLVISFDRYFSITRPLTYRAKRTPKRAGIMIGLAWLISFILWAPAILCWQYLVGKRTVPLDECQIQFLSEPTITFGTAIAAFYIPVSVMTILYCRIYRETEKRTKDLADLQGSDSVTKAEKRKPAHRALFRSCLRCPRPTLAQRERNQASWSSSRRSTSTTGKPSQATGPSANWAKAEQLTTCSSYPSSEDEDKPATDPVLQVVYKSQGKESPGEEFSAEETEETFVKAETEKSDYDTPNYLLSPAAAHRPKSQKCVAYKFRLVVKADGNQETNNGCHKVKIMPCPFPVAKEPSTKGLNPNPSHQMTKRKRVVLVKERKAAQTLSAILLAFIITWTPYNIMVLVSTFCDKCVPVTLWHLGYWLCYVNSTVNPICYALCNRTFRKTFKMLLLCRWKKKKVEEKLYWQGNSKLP
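System – CHO-K1 hM5 cells · Compound – 3 µM, single dose · Incubation – compound preincubation 140 s before EC20 acetylcholine addition · Technique – Fluo-8 calcium fluorescence · Measure – Max/basal fluorescence ratio as % of EC20–EC100 ACh window · Benchmarks – low control EC20 acetylcholine (0%), high control EC100 acetylcholine (100%) · Replication – singlicate, one well per test compound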
M5 ag: CHRM5 agonism in calcium assay; CHO-K1 hM5 cells, Fluo-8 calcium fluorescence; 0% DMSO wells, 100% maximal acetylcholine response; activation, % at 3 µM; 0.19% of 360,000 active; AID 624037;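 active means activation above the run's mean over test compounds plus 3 SD, cut at about 23% in these data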;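 further: signal is peak over basal fluorescence ratio across the kinetic read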
M4 PAM: potentiates acetylcholine response at human M4 receptor. P08173. CHO-K1 hM4/Gqi5, Fluo-8 calcium fluorescence, ACh EC20; 0% = ACh EC20, 100% = maximal ACh. activation, % at 3 µM. 0.4% of 360,000 active. AID 624126;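 active means activation above its plate's cutoff, the mean activation of sample wells plus 3 SD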
CHRM4 agonist: agonists of human muscarinic M4 receptor (CHRM4). P08173. CHO-K1 hM4/Gqi5, Fluo-8 calcium fluorescence; vehicle 0%, full acetylcholine response 100%. activation, % at 3 µM. 0.14% of 360,000 active. AID 624127;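 active means activation above the run mean over all test wells plus 3 SD, cut at about 32% in these data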;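 further: peak over basal fluorescence ratio per well then scaled between controls; 0% = DMSO wells and 100% = acetylcholine at EC100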
CHRM5 antagonist: antagonists of human muscarinic M5 receptor (CHRM5) | P08912 | CHO-hM5 cells, Fluo-8 calcium fluorescence, ACh EC80 | inhibition, % at 3 µM | 0.59% of 360,000 active;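 active means inhibition above a per-plate cutoff, the mean of that plate's test compounds plus 3 SD, cut at about 27% in these data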;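 further: 0% = acetylcholine EC80 with DMSO and 100% = DMSO without agonist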
* hit, by the source's call.

What do the screens show for `O=C(NCc1cc(Cl)cc(Cl)c1)c1csc([C@@H]2C[C@H](O)[C@@H](CO)O2)n1`?
CHRM4 antagonist: -4; M5 PAM: -3; M5 ag: 2; M4 PAM: 4; CHRM4 agonist: 2; CHRM5 antagonist: 1

Results for Nc1c(C(=O)NCc2ccccc2)nnn1Cc1ccccc1 ?
CHRM4 antagonist: -11; M5 PAM: -1; M5 ag: 8; M4 PAM: 4; CHRM4 agonist: 6; CHRM5 antagonist: 9

How did COC(=O)C1=NN(c2ccc(C)cc2)C2(S1)SC(C(C)=O)=C(C)N2c1ccccc1 (configuration not stated) do in these assays?
CHRM4 antagonist: 22; M5 PAM: 21*; M5 ag: -1; M4 PAM: 0; CHRM4 agonist: 2; CHRM5 antagonist: 0

What do the screens show for `CCOC(=O)N1CCN(CC(=O)N2c3ccccc3CC2C)CC1` (configuration not stated)?
CHRM4 antagonist: 31*; M5 PAM: 1; M5 ag: 1; M4 PAM: -1; CHRM4 agonist: 1; CHRM5 antagonist: 1

What do the screens show for `COc1ncnc2c1cnn2-c1ccccc1`?
CHRM4 antagonist: -16; M5 PAM: 4; M5 ag: 0; M4 PAM: 27*; CHRM4 agonist: 1; CHRM5 antagonist: -8

Results for Cc1cc(C(=O)COC(=O)c2cc(Cl)ccc2N)c(C)n1Cc1ccco1 ?
CHRM4 antagonist: 6; M5 PAM: 0; M5 ag: 2; M4 PAM: 19*; CHRM4 agonist: 1; CHRM5 antagonist: 10

Results for CCCCC(CC)CN=C(N)NC(N)=NCCCCCCN=C(N)NC(N)=NCC(CC)CCCC (configuration not stated) ?
CHRM4 antagonist: 82*; M5 PAM: -18; M5 ag: -2; M4 PAM: -21; CHRM4 agonist: 40*; CHRM5 antagonist: 13

How did O=[N+]([O-])c1ccccc1CN1CCN(S(=O)(=O)Cc2ccccc2)CC1 do in these assays?
CHRM4 antagonist: 0; M5 PAM: 2; M5 ag: -2; M4 PAM: 15; CHRM4 agonist: 2; CHRM5 antagonist: 5

What do the screens show for `CC[C@]12c3[nH]c4ccc(Cl)cc4c3CCN1C(=O)[C@@H](CC(=O)NCc1ccc(OC)c(OC)c1)C[C@@H]2C(=O)N1CCN(C(=O)C2CC2)CC1`?
CHRM4 antagonist: 3; M5 PAM: 2; M5 ag: -1; M4 PAM: -7; CHRM4 agonist: 1; CHRM5 antagonist: -2

What do the screens show for `O=C(CN1C(=O)NC2(CCc3ccccc32)C1=O)NCc1ccc(Cl)cc1` (configuration not stated)?
CHRM4 antagonist: -9; M5 PAM: 0; M5 ag: 2; M4 PAM: 24*; CHRM4 agonist: 2; CHRM5 antagonist: 8

What do the screens show for `CCc1nc2ccc(C(=O)NCCc3c[nH]c4ccccc34)cn2c1N(C)Cc1ccc(N(C)C)cc1`?
CHRM4 antagonist: 3; M5 PAM: -9; M5 ag: 0; M4 PAM: -11; CHRM4 agonist: 6; CHRM5 antagonist: 9

Results for CCCC1=C(C(=O)OCC)C(c2sccc2C)n2ncnc2N1 (configuration not stated) ?
CHRM4 antagonist: 5; M5 PAM: -1; M5 ag: 1; M4 PAM: -4; CHRM4 agonist: 0; CHRM5 antagonist: 3

What do the screens show for `CC(C)C(C(=O)Nc1ccccc1F)N1C(=O)c2ccccc2C1=O` (configuration not stated)?
CHRM4 antagonist: 1; M5 PAM: 20*; M5 ag: 8; M4 PAM: 4; CHRM4 agonist: 0; CHRM5 antagonist: -9

How did Cn1ccc(C(=O)N/N=C/c2c[nH]c3ccccc23)n1 do in these assays?
CHRM4 antagonist: -23; M5 PAM: 28*; M5 ag: 1; M4 PAM: -1; CHRM4 agonist: 3; CHRM5 antagonist: -3
